Assay results gathered from unrelated publications.
Protocols differ between the studies behind these lines.
Target: Macrophage-stimulating protein receptor (MST1R, Homo sapiens, UniProt Q04912)

COc1cc(Nc2ncc(F)c(Nc3ccc4c(n3)NC(=O)C(C)(C)O4)n2)cc(OC)c1OC — inhibition (binding, competition with immobilised ligand; 10 µM): 100%
Cn1cncc1[C@@](O)(COc1ccc(C#N)cc1-c1ccc(OC(F)(F)F)cc1)c1ccc(C#N)cc1 — remaining binding (cell-free assay, competition with immobilised ligand; 1 µM): 100%
Cn1cc(-c2cc(F)cc(N3CCn4c(cc5c4CCCC5)C3=O)c2CO)cc(Nc2ccc(N3CCN(C4COC4)CC3)cn2)c1=O — inhibition (enzyme activity, inhibitor; 0.1 µM): 8%
Cc1nn(C)cc1-c1nc2c(N3CCN(Cc4ccc(Cl)cc4)CC3)c(Cl)cnc2[nH]1 — remaining binding (binding, competition with immobilised ligand; 1 µM): 100%
C#Cc1n[nH]c2c(-c3cn([C@@H](C)c4ccccn4)c(=O)[nH]c3=O)cc(F)cc12 — inhibition (enzyme activity, inhibitor; 0.1 µM): 47.6%
Cn1cc(-c2cccc(N3CCc4c(sc5c4CC(C)(C)C5)C3=O)c2CO)cc(Nc2ccncn2)c1=O — inhibition (enzyme activity, inhibitor; 1 µM): 11%
COc1ncccc1-c1cnn2ccc(N3CCN(C(=O)OC(C)C)CC3)nc12 — remaining binding (binding, competition with immobilised ligand; 1 µM): 100%
CC(C)(C)c1cc(C=C(C#N)C#N)cc(Br)c1O — remaining activity (enzyme activity, inhibitor; 0.5 µM): 105%
C#Cc1n[nH]c2c(-c3cn([C@@H](C)c4ccccc4)c(=O)[nH]c3=O)cc(F)cc12 — inhibition (enzyme activity, inhibitor; 0.1 µM): 38.6%
O=c1[nH]c2ccccc2n1C1CCN(Cc2ccc(-c3[nH]c4cc5ncnc5cc4nc3-c3ccccc3)cc2)CC1 — remaining signal (cell-free assay; 0.5 µM): 111%
N#CC1(c2ccccn2)CCN(Cc2cc(C(=O)O)c(=O)n3ccccc23)CC1 — remaining binding (cell-free assay, competition with immobilised ligand; 1 µM): 100%
